Measured values from ChEMBL document CHEMBL4390648, “Chemical synthesis, crystal structure, versatile evaluation of their biological activities and molecular simulations of novel pyrithiobac derivatives” (Eur J Med Chem, 2019).
In brackets after ≈: the same amount, converted by molar mass. Activity calls are given as the source filed them. The rule behind the calls is not given here.

Legend:
Phytophthora capsici = experiment: Antifungal activity against Phytophthora capsici assessed as reduction in growth at 50 mg/l by mycelium growth rate method relative to control; format: functional
How it was run: (§1)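 Mycelium growth rate method against S. sclerotiorum, P. capsici, P. piricola, R. cerealis, W. anthracnose and R. bakanae. Each compound tested at 50 mg/L, with chlorothalonil and PTB as controls. Relative inhibitory ratio (%) calculated from mycelial growth.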

[1] = system: Brassica rapa subsp. oleifera; experiment: Herbicidal activity against Brassica campestris L assessed as inhibition of rape root growth at 10 mg/l root growth incubated for 48 hrs relative to control; format: functional
How it was run: (§2)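 Rape seeds soaked in distilled water for 4 h, then placed on filter paper wetted with inhibitor solution, 15 seeds per 6-cm dish. Germinated in the dark at 28 °C for 48 h. Mean length of 10 roots per plate measured.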

Sclerotinia sclerotiorum = experiment: Antifungal activity against Sclerotinia sclerotiorum assessed as reduction in growth at 50 mg/l by mycelium growth rate method relative to control; format: functional; how it was run: as §1
Tobacco mosaic virus [2] = experiment: Antiviral activity against Tobacco mosaic virus inoculated in Nicotiana tabacum leaves assessed as passivation by measuring local lesion numbers at 100 mg/l pre-incubated with virus for 30 mins followed by inoculation and measured up to 4 days; format: functional
How it was run: (§3)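 Passivation assay: TMV mixed with an equal volume of compound solution for 30 min, then rubbed onto the left half of N. tabacum L. leaves. The right half received virus mixed with solvent as control. Local lesions counted 3–4 days after inoculation. Compounds tested at 500 or 100 mg/L.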

Candida albicans [3] = experiment: Antifungal activity against Candida albicans isolate g5 grown in RPMI 1640 medium incubated for 24 hrs by microdilution method; format: functional; conditions: isolate g5, 24 h
How it was run: (§4)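 C. albicans standard strain SC5314 and clinical isolates g5 and 17# tested by broth microdilution in YNB or RPMI 1640 medium. Plates incubated at 35 °C for up to 72 h, with visual readings taken at 24 h. MIC taken as the lowest concentration preventing visible growth.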

Candida albicans [4] = experiment: Inhibition of Candida albicans AHAS catalytic subunit at 100 uM using pyruvate as substrate measured after 30 mins by colorimetric method relative to control
How it was run: (§5)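 Colorimetric assay in 50 mM potassium phosphate pH 7.0 with 50 mM pyruvate, 1 mM thiamine diphosphate, 10 mM MgCl2 and 10 μM FAD. Incubated 30 min at 37 °C for plant AHAS and 30 °C for fungal AHAS. Acetolactate formed was then quantified.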

Tobacco mosaic virus [5] = experiment: Antiviral activity against Tobacco mosaic virus inoculated in Nicotiana tabacum leaves assessed as passivation by measuring local lesion numbers at 500 mg/l pre-incubated with virus for 30 mins followed by inoculation and measured up to 4 days; format: functional; how it was run: as §3
[6] = system: Brassica rapa subsp. oleifera; experiment: Herbicidal activity against Brassica campestris L assessed as inhibition of rape root growth at 100 mg/l root growth incubated for 48 hrs relative to control; format: functional; how it was run: as §2
Arabidopsis thaliana [7] = experiment: Inhibition of Arabidopsis thaliana AHAS catalytic subunit using pyruvate as substrate at 100 uM measured after 30 mins by colorimetric method relative to control; how it was run: as §5
Candida albicans [8] = experiment: Antifungal activity against Candida albicans SC5314 grown in YNB medium incubated for 24 hrs by microdilution method; format: functional; conditions: SC5314, 24 h; how it was run: as §4
Mythimna separata = experiment: Insecticidal activity against Mythimna separata assessed as larval mortality at 600 mg/l by leaf-dip method; format: functional
Fusarium fujikuroi = experiment: Antifungal activity against Gibberella fujikuroi assessed as reduction in growth at 50 mg/l by mycelium growth rate method relative to control; format: functional; how it was run: as §1
[9] = system: Severe acute respiratory syndrome-related coronavirus; experiment: Inhibition of SARS coronavirus M protease using AVLQSGFRKK as substrate at 20 uM by FRET assay relative to control
How it was run: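 Purified SARS-CoV Mpro assayed by FRET. Protein, compound and substrate were preheated at 37 °C and oscillated. Fluorescence (ex 320/em 405 nm) was read every 5 s for 200 reads.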

Ceratobasidium cereale = experiment: Antifungal activity against Rhizoctonia cerealis assessed as reduction in growth at 50 mg/l by mycelium growth rate method relative to control; format: functional; how it was run: as §1
Candida albicans [10] = experiment: Antifungal activity against Candida albicans isolate g5 grown in YNB medium incubated for 24 hrs by microdilution method; format: functional; conditions: isolate g5, 24 h; how it was run: as §4
[11] = system: Botryosphaeria berengeriana; experiment: Antifungal activity against Physalospora pyricola assessed as reduction in growth at 50 mg/l by mycelium growth rate method relative to control; format: functional; how it was run: as §1
Candida albicans [12] = experiment: Antifungal activity against Candida albicans SC5314 grown in RPMI 1640 medium incubated for 24 hrs by microdilution method; format: functional; conditions: SC5314, 24 h; how it was run: as §4
Candida albicans [13] = experiment: Antifungal activity against Candida albicans isolate 17 grown in YNB medium incubated for 24 hrs by microdilution method; format: functional; conditions: isolate 17, 24 h; how it was run: as §4
Candida albicans [14] = experiment: Inhibition of Candida albicans AHAS catalytic subunit at 10 uM using pyruvate as substrate measured after 30 mins by colorimetric method relative to control; how it was run: as §5
Candida albicans [15] = experiment: Antifungal activity against Candida albicans isolate 17 grown in RPMI 1640 medium incubated for 24 hrs by microdilution method; format: functional; conditions: isolate 17, 24 h; how it was run: as §4
Arabidopsis thaliana [16] = experiment: Inhibition of Arabidopsis thaliana AHAS catalytic subunit using pyruvate as substrate at 10 uM measured after 30 mins by colorimetric method relative to control; how it was run: as §5
Colletotrichum = experiment: Antifungal activity against Colletotrichum (W. anthracnose) assessed as reduction in growth at 50 mg/l by mycelium growth rate method relative to control; format: functional; how it was run: as §1

| SMILES | inhibition at 50 µg/mL (Phytophthora capsici) [%] | inhibition (INH) [1] [%] | inhibition at 50 µg/mL (Sclerotinia sclerotiorum) [%] | MIC (Candida albicans [3]) [µg/mL] | inhibition (Candida albicans [4]) [%] | inhibition at 500 µg/mL (Tobacco mosaic virus [5]) [%] | inhibition (INH) [6] [%] | inhibition (Arabidopsis thaliana [7]) [%] | MIC (Candida albicans [8]) [µg/mL] | mortality at 600 µg/mL (Mythimna separata) [%] | inhibition at 50 µg/mL (Fusarium fujikuroi) [%] | inhibition [9] [%] | inhibition at 50 µg/mL (Ceratobasidium cereale) [%] | MIC (Candida albicans [10]) [µg/mL] | inhibition at 50 µg/mL [11] [%] | MIC (Candida albicans [12]) [µg/mL] | MIC (Candida albicans [13]) [µg/mL] | inhibition (Candida albicans [14]) [%] | MIC (Candida albicans [15]) [µg/mL] | inhibition (Arabidopsis thaliana [16]) [%] | further results |
| --- | --- | --- | --- | --- | --- | --- | --- | --- | --- | --- | --- | --- | --- | --- | --- | --- | --- | --- | --- | --- | --- |
| COc1nc(OC)nc(Sc2ccc(Br)cc2C(=O)O)n1 | 33.3 | 5.2 | 66.7 | > 100 | 96.7 | 0 | 55.1 | 19 | > 100 | 45 | 6.1 | 48.8 | 58.3 | > 100 | 59.4 | > 100 | > 100 | 59.3 | > 100 | 12 | inhibition (Tobacco mosaic virus [2]): inactive; inhibition at 50 µg/mL (Colletotrichum): 23.8% |
| COc1nc(OC)nc(Sc2ccc(C(=O)O)cc2Br)n1 | 41.7 | 0 | 77.8 | > 100 | 92.4 | 21.4 | 34.3 | 30 | > 100 | 10 | 57.6 | 25 | 58.3 | > 100 | 46.9 | > 100 | > 100 | 50.1 | > 100 | 22.4 | inhibition (Tobacco mosaic virus [2]): inactive; inhibition at 50 µg/mL (Colletotrichum): 35.7% |
| COc1nc(OC)nc(Sc2ccc(C#N)cc2F)n1 | 16.7 | 41.8 | 13.9 | 100 (≈ 342 µM) | 85.4 | 0 | 54.2 | 63.3 | 6.25 (≈ 21.4 µM) | 0 | 27.3 | 49.7 | 58.3 | 12.5 (≈ 42.8 µM) | 54.7 | 100 (≈ 342 µM) | 6.25 (≈ 21.4 µM) | 55.7 | 100 (≈ 342 µM) | 42.9 | inhibition (Tobacco mosaic virus [2]): inactive; inhibition at 50 µg/mL (Colletotrichum): 23.8% |
| COc1nc(OC)nc(Sc2ccc(C(=O)O)c(C(F)(F)F)c2)n1 | 8.3 | 4 | 75 | > 100 | 21.2 | 42.3 | 16.5 | 75.5 | > 100 | 80 | 36.4 | 22.2 | 38.1 | > 100 | 43.8 | > 100 | > 100 | 8.6 | > 100 | 21.8 | inhibition at 100 µg/mL (Tobacco mosaic virus [2]): 6.2%; inhibition at 50 µg/mL (Colletotrichum): 16.7% |
| COc1nc(OC)nc(Sc2ccc(Cl)cc2C#N)n1 | 16.7 | 0 | 27.8 | > 100 | 79.9 | 0 | 16.6 | 71.3 | > 100 | 0 | 33.3 | 85.1 | 45.2 | > 100 | 71.9 | > 100 | > 100 | 52.1 | > 100 | 44.9 | inhibition (Tobacco mosaic virus [2]): inactive; inhibition at 50 µg/mL (Colletotrichum): 23.8% |
| COc1nc(OC)nc(Sc2cccc(Br)c2C#N)n1 | 25 | 0 | 13.9 | > 100 | 71.1 | 0 | 14.3 | 74.7 | 12.5 (≈ 35.4 µM) | 75 | 21.2 | 96.3 | 31 | 12.5 (≈ 35.4 µM) | 73.4 | > 100 | 6.25 (≈ 17.7 µM) | 34.8 | > 100 | 40.3 | inhibition (Tobacco mosaic virus [2]): inactive; inhibition at 50 µg/mL (Colletotrichum): 47.6% |
| COc1nc(OC)nc(Sc2cccc(F)c2C#N)n1 | 33.3 | 2.2 | 63.9 | 100 (≈ 342 µM) | 70.4 | 0 | 26.2 | 86.5 | 6.25 (≈ 21.4 µM) | 20 | 24.2 | 90.8 | 52.4 | 12.5 (≈ 42.8 µM) | 45.3 | 100 (≈ 342 µM) | 3.12 (≈ 10.7 µM) | 46.3 | 100 (≈ 342 µM) | 34.5 | inhibition (Tobacco mosaic virus [2]): inactive; inhibition at 50 µg/mL (Colletotrichum): 42.9% |
| COc1nc(OC)nc(Sc2ccc(C(=O)O)cc2Cl)n1 | 58.3 | 0 | 69.4 | > 100 | 73 | 0 | 58.2 | 15.3 | 100 (≈ 305 µM) | 20 | 27.3 | 25.5 | 59.5 | 100 (≈ 305 µM) | 42.2 | > 100 | 25 (≈ 76.3 µM) | 25.6 | > 100 | 12.6 | inhibition (Tobacco mosaic virus [2]): inactive; inhibition at 50 µg/mL (Colletotrichum): 16.7% |
| COc1nc(OC)nc(Sc2ccc(Cl)cc2C(=O)O)n1 | 8.3 | 0 | 61.1 | > 100 | 68.8 | 0 | 24.2 | 59.6 | > 100 | 40 | 0 | 24.2 | 52.4 | > 100 | 40.6 | > 100 | > 100 | 39.3 | > 100 | 5.5 | inhibition (Tobacco mosaic virus [2]): inactive; inhibition at 50 µg/mL (Colletotrichum): 16.7% |
| COc1nc(OC)nc(Sc2cccc(Cl)c2C#N)n1 | 33.3 | 0 | 50 | > 100 | 59.5 | 0 | 17.4 | 79.3 | > 100 | 5 | 21.2 | 76.6 | 27.4 | > 100 | 51.6 | > 100 | > 100 | 38.9 | > 100 | 19.8 | inhibition (Tobacco mosaic virus [2]): inactive; inhibition at 50 µg/mL (Colletotrichum): 40.5% |
